Data: ChEMBL document CHEMBL5104181, “Development of Hydrogen Sulfide-Releasing Carbonic Anhydrases IX- and XII-Selective Inhibitors with Enhanced Antihyperalgesic Action in a Rat Model of Arthritis” (J Med Chem, 2022)
Activity calls are given as the source filed them. The calls are words filed in the database; no cut-off is given here.

Key:
Carbonic anhydrase 2 = Carbonic anhydrase 2 (Homo sapiens, UniProt P00918); assay: Inhibition of recombinant human CA2 pre-incubated for 15 mins by phenol red dye based stopped flow CO2 hydration assay
Carbonic anhydrase 4 = Carbonic anhydrase 4 (Homo sapiens, UniProt P22748); assay: Inhibition of recombinant human CA4 pre-incubated for 15 mins by phenol red dye based stopped flow CO2 hydration assay
Carbonic anhydrase 4, sequence (P22748 whole entry): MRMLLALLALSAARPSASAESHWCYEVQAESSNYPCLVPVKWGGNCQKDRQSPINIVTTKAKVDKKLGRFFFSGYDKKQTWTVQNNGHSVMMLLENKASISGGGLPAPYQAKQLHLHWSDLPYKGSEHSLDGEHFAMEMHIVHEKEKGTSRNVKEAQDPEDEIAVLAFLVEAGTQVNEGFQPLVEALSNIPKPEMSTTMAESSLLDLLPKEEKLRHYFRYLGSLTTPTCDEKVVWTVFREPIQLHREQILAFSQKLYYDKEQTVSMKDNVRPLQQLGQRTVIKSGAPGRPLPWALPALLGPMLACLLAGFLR

Carbonic anhydrase 9 = Carbonic anhydrase 9 (Homo sapiens, UniProt Q16790); assay: Inhibition of recombinant human CA9 pre-incubated for 15 mins by phenol red dye based stopped flow CO2 hydration assay
Carbonic anhydrase 12 = Carbonic anhydrase 12 (Homo sapiens, UniProt O43570); assay: Inhibition of recombinant human CA12 pre-incubated for 15 mins by phenol red dye based stopped flow CO2 hydration assay
Carbonic anhydrase 12, sequence (O43570 whole entry): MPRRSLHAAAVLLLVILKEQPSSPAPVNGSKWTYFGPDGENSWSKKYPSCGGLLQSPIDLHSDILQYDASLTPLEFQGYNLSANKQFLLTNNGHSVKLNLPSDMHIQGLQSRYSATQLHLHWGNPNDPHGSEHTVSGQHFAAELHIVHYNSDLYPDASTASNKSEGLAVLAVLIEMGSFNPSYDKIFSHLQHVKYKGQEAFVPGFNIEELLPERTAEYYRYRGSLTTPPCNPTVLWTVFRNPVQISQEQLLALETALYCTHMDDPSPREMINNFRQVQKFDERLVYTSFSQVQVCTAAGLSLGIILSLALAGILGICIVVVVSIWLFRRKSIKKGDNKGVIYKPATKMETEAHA

Carbonic anhydrase 1 = Carbonic anhydrase 1 (Homo sapiens, UniProt P00915); assay: Inhibition of recombinant human CA1 pre-incubated for 15 mins by phenol red dye based stopped flow CO2 hydration assay
Carbonic anhydrase 1, sequence (P00915 whole entry): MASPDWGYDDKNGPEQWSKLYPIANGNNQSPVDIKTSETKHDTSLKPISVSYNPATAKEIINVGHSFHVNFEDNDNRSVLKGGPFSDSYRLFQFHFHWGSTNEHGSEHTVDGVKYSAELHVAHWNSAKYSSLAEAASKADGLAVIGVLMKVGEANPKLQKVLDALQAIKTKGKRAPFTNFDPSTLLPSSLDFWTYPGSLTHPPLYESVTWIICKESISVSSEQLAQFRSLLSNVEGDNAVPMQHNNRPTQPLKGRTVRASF

Liver [1] = assay: Induction of H2S release in rat liver microsomes at 150 uM incubated for 90 mins by methylene blue based UV-Vis spectrophotometer analysis; type: functional; conditions: Homogenate, in the assay text read “rat liver homogenate” for “rat liver microsomes”
How it was run: (§1)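 Rat liver homogenized 1/20 w/v in ice-cold 50 mM potassium phosphate pH 7.4, diluted further 1:10; compound 150 μM final (30 mM DMSO stock) in airtight vials at 37 °C, 0–90 min. H2S trapped with zinc acetate, proteins precipitated with TCA, then N,N-dimethyl-p-phenylenediamine/FeCl3; methylene blue A667 after 30 min at 25 °C; Na2S calibration 1–250 μM; compound-free baseline; triplicate.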

Liver [2] = assay: Induction of H2S release in rat liver microsomes assessed as half life of H2S release at 150 uM incubated for 90 mins by methylene blue based UV-Vis spectrophotometer analysis; type: functional; conditions: Homogenate, in the assay text read “rat liver homogenate” for “rat liver microsomes”; how it was run: as §1
Liver [3] = assay: Induction of H2S release in rat liver microsomes assessed as Cmax of H2S release at 150 uM measured after 90 mins by methylene blue based UV-Vis spectrophotometer analysis; type: functional; conditions: Homogenate, in the assay text read “rat liver homogenate” for “rat liver microsomes”; how it was run: as §1
Rattus norvegicus [4] = assay: (§2) Antinociceptive activity against complete freund's adjuvant-induced arthritic Sprague-Dawley rat model assessed as reduction in mechanical hyperalgesia induced hypersensitivity at 10 to 30 mg/kg, po administered as single dose starting from day 14 post CFA injection and measured upto 75 mins by Paw pressure test; type: functional, organism-based; conditions: dose 10-30 mg/kg
Rattus norvegicus [5] = assay: as §2, with “increase” for “reduction”, “weight tolerated on ipsilateral paw” for “mechanical hyperalgesia induced hypersensitivity”, “after 15 to 45” for “upto 75”; type: functional, organism-based; conditions: dose 10-30 mg/kg, time lower 15.0 min, time upper […]
Rattus norvegicus [6] = assay: (§3) Antinociceptive activity against complete freund's adjuvant-induced arthritic Sprague-Dawley rat model assessed as reduction in spontaneous pain by measuring difference in weight tolerance on contralateral and ipsilateral paw administered orally as single dose starting from day 14 post CFA injection and measured after 30 to 45 mins by Incapacitance test; type: functional, organism-based; conditions: dose 1-30 mg/kg, route po, time lower 30.0 min, time upper […], DDE = dose-dependent effect
How it was run: (§4)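 Sprague Dawley rats 200–250 g, CFA 50 μL intra-articular into left tibiotarsal joint on day 0 (saline controls). On day 14, single oral dose in 1% CMC (hybrids 1, 10, 30 mg/kg; single agents 13.23 or 17.71 mg/kg). Incapacitance apparatus, rats on hind paws on 65° inclined plane; Δ weight = contralateral minus ipsilateral load over time; 8 rats, two experimental sets, mean (SEM).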

[7] = Toxicity in Sprague-Dawley rat model of complete freund's adjuvant-induced arthritis assessed as effect on autonomical parameters at 30 mg/kg, po measured for 24 hrs by Irwin test; type: organism-based; conditions: in vivo
How it was run: (§5)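 Single oral 30 mg/kg dose (1% CMC suspension) in CFA-arthritic Sprague Dawley rats; animals observed 24 h. Irwin screen in individual transparent cage scoring 26 autonomic, behavioral and neurological parameters; some signs recorded as present/absent, skin colour qualitatively, others semiquantitatively on observer scales (0 to +4, −4 to 0, or −4 to +4).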

[8] = Toxicity in Sprague-Dawley rat model of complete freund's adjuvant-induced arthritis assessed as effect on behavioral parameters at 30 mg/kg, po measured for 24 hrs by Irwin test; type: organism-based; conditions: in vivo; how it was run: as §5
[9] = Toxicity in Sprague-Dawley rat model of complete freund's adjuvant-induced arthritis assessed as effect on neurological parameters at 30 mg/kg, po measured for 24 hrs by Irwin test; type: organism-based; conditions: in vivo; how it was run: as §5
Liver [10] = assay: Induction of H2S release in rat liver microsomes assessed as Cmax of H2S release at 150 uM measured after 20 mins by methylene blue based UV-Vis spectrophotometer analysis; type: functional; conditions: Homogenate, in the assay text read “rat liver homogenate” for “rat liver microsomes”; how it was run: as §1
Rattus norvegicus [11] = assay: Antinociceptive activity against complete freund's adjuvant-induced arthritic Sprague-Dawley rat model assessed as increase in weight tolerated on ipsilateral paw at 13.23 mg/kg, po administered as single dose starting from day 14 post CFA injection and measured after 15 to 45 mins by Paw pressure test; type: functional, organism-based; conditions: time lower 15.0 min, time upper […]
Rattus norvegicus [12] = assay: as §3, with “paw at 13.23 mg/kg, po” for “paw”, “administered” for “administered orally”, “after 15 to” for “after”, “30” for “30 to 45”; type: functional, organism-based; conditions: time 15-30 min; how it was run: as §4
Rattus norvegicus [13] = assay: Antinociceptive activity against complete freund's adjuvant-induced arthritic Sprague-Dawley rat model assessed as reduction in mechanical hyperalgesia induced hypersensitivity administered orally as single dose starting from day 14 post CFA injection and measured upto 75 mins by Paw pressure test; type: functional, organism-based; conditions: dose 1-30 mg/kg, route po, DDE = dose-dependent effect
Rattus norvegicus [14] = assay: as §3, with “paw at 10 mg/kg, po” for “paw”, “administered” for “administered orally”, “upto 75” for “after 30 to 45”; type: functional, organism-based; how it was run: as §4

| SMILES | Ki (Carbonic anhydrase 2) | Ki (Carbonic anhydrase 4) | Ki (Carbonic anhydrase 9) | Ki (Carbonic anhydrase 12) | Ki (Carbonic anhydrase 1) | Activity (Liver [1]) | T1/2 (Liver [2]) | Cmax (Liver [3]) | Activity (Rattus norvegicus [4]) | Activity (Rattus norvegicus [5]) | Activity (Rattus norvegicus [6]) | Activity [7] | Activity [8] | Activity [9] | Cmax (Liver [10]) | Activity (Rattus norvegicus [11]) | Activity (Rattus norvegicus [12]) | Activity (Rattus norvegicus [13]) | Activity (Rattus norvegicus [14]) |
| --- | --- | --- | --- | --- | --- | --- | --- | --- | --- | --- | --- | --- | --- | --- | --- | --- | --- | --- | --- |
| COc1ccc(CN(CCc2ccc(S(N)(=O)=O)cc2)C(=O)c2ccc(-c3cssc3=S)cc2)cc1OC | 218 nM | 293 nM | 18.6 nM | 8.9 nM | – | – | – | – | – | – | – | – | – | – | – | – | – | – | – |
| NS(=O)(=O)c1ccc(CCNCc2cccc3ccccc23)cc1 | – | – | 45.3 nM | – | – | – | – | – | – | – | – | – | – | – | – | – | – | – | – |
| NS(=O)(=O)c1ccc(CCN(Cc2ccc(Cl)cc2)C(=O)c2ccc(-c3cssc3=S)cc2)cc1 | 2970 nM | 430 nM | 24 nM | 9.8 nM | 5510 nM | – | – | – | – | – | – | – | – | – | – | – | – | – | – |
| NS(=O)(=O)c1ccc(CCN(CCc2ccccc2)C(=O)c2ccc(-c3cssc3=S)cc2)cc1 | 661 nM | 243 nM | 126 nM | 9.6 nM | 4390 nM | – | – | – | – | – | – | – | – | – | – | – | – | – | – |
| N#CCCN(CCc1ccc(S(N)(=O)=O)cc1)C(=O)c1ccc(-c2cssc2=S)cc1 | 60.4 nM | 523 nM | 28.7 nM | 9.1 nM | 429 nM | – | – | – | – | – | – | – | – | – | – | – | – | – | – |
| O=C(O)c1ccc(-c2cssc2=S)cc1 | – | – | – | – | – | Active | 3.1 min | – | – | – | – | – | – | – | 12.1 µM | Active | Active | – | – |
| COc1cc([N+](=O)[O-])ccc1CN(CCc1ccc(S(N)(=O)=O)cc1)C(=O)c1ccc(-c2cssc2=S)cc1 | 2950 nM | 4090 nM | 4.1 nM | 7.7 nM | 6700 nM | Active | 4.3 min | 7.9 µM | – | – | Dde | Non-Toxic | Non-Toxic | Non-Toxic | – | – | – | Dde | – |
| COc1ccc(CN(CCc2ccc(S(N)(=O)=O)cc2)C(=O)c2ccc(-c3cssc3=S)cc2)cc1 | 589 nM | 1590 nM | 50.3 nM | 76.4 nM | 2210 nM | – | – | – | – | – | – | – | – | – | – | – | – | – | – |

More lines, in order of falling Ki (Carbonic anhydrase 9), values ahead:

| Ki (Carbonic anhydrase 2) | Ki (Carbonic anhydrase 4) | Ki (Carbonic anhydrase 9) | Ki (Carbonic anhydrase 12) | Ki (Carbonic anhydrase 1) | SMILES | Activity (Liver [1]) | T1/2 (Liver [2]) | Cmax (Liver [3]) | Activity (Rattus norvegicus [4]) | Activity (Rattus norvegicus [5]) | Activity (Rattus norvegicus [6]) | Activity [7] | Activity [8] | Activity [9] | Cmax (Liver [10]) | Activity (Rattus norvegicus [11]) | Activity (Rattus norvegicus [12]) | Activity (Rattus norvegicus [13]) | Activity (Rattus norvegicus [14]) |
| --- | --- | --- | --- | --- | --- | --- | --- | --- | --- | --- | --- | --- | --- | --- | --- | --- | --- | --- | --- |
| 600 nM | > 10000 nM | 46.3 nM | 65.3 nM | 5320 nM | NS(=O)(=O)c1ccc(CCN(Cc2ccc(F)cc2)C(=O)c2ccc(-c3cssc3=S)cc2)cc1 | – | – | – | – | – | – | – | – | – | – | – | – | – | – |
| 9650 nM | 404 nM | 46.2 nM | 8.4 nM | 7210 nM | CSc1ccc(CN(CCc2ccc(S(N)(=O)=O)cc2)C(=O)c2ccc(-c3cssc3=S)cc2)cc1 | Active | 4.3 min | 7.9 µM | Active | Active | Dde | Non-Toxic | Non-Toxic | Non-Toxic | – | – | – | – | – |
| 480 nM | 4340 nM | 43 nM | 9.7 nM | – | NS(=O)(=O)c1ccc(CCN(Cc2ccccc2)C(=O)c2ccc(-c3cssc3=S)cc2)cc1 | – | – | – | – | – | – | – | – | – | – | – | – | – | – |
| 4830 nM | 46.2 nM | 40.3 nM | 8.8 nM | > 10000 nM | N#Cc1ccc(CN(CCc2ccc(S(N)(=O)=O)cc2)C(=O)c2ccc(-c3cssc3=S)cc2)cc1 | – | – | – | – | – | – | – | – | – | – | – | – | – | – |
| 919 nM | > 10000 nM | 36.6 nM | 32.9 nM | 7450 nM | NS(=O)(=O)c1ccc(CCN(Cc2ccc([N+](=O)[O-])cc2)C(=O)c2ccc(-c3cssc3=S)cc2)cc1 | – | – | – | – | – | – | – | – | – | – | – | – | – | – |
| 995 nM | 3410 nM | 22.7 nM | 9.5 nM | 4260 nM | CN(C)c1ccc(CN(CCc2ccc(S(N)(=O)=O)cc2)C(=O)c2ccc(-c3cssc3=S)cc2)cc1 | – | – | – | – | – | – | – | – | – | – | – | – | – | – |
| 3660 nM | 1040 nM | 19.1 nM | 12.9 nM | 7700 nM | NS(=O)(=O)c1ccc(CCN(Cc2ccc(Br)cc2)C(=O)c2ccc(-c3cssc3=S)cc2)cc1 | – | – | – | – | – | – | – | – | – | – | – | – | – | – |
| 4460 nM | 244 nM | 15.6 nM | 7 nM | > 10000 nM | NS(=O)(=O)c1ccc(CCN(Cc2cccc3ccccc23)C(=O)c2ccc(-c3cssc3=S)cc2)cc1 | Active | 4.3 min | 7.9 µM | Active | Active | – | Non-Toxic | Non-Toxic | Non-Toxic | – | – | – | – | Active |
| 2480 nM | 48 nM | 2.4 nM | 8 nM | > 10000 nM | NS(=O)(=O)c1ccc(CCN(Cc2csc3ccccc23)C(=O)c2ccc(-c3cssc3=S)cc2)cc1 | Active | 4.3 min | 7.9 µM | Active | Active | Dde | Non-Toxic | Non-Toxic | Non-Toxic | – | – | – | – | – |
